Laboratory results taken from ChEMBL document CHEMBL4325835, “Atropisomerism by Design: Discovery of a Selective and Stable Phosphoinositide 3-Kinase (PI3K) β Inhibitor” (J Med Chem, 2018).
“And” between values parts separate entries of the source, which are not always exact repeats. Equal values may be shown once. “Also recorded” adds a separate entry of the source. One block for each compound: values may come before it. The source made the active and inactive calls. The calls are words filed in the database; no cut-off is given here.

Assays:
[1] = Volume of distribution at steady state in cynomolgus monkey at 1 mg/kg, iv by ESI-LC/MS/MS analysis; type: ADME, organism-based, Macaca fascicularis; conditions: in vivo, read-out: Vdss
[2] = Clearance in Beagle dog at 1 mg/kg, iv by ESI-LC/MS/MS analysis; type: ADME, organism-based, Canis lupus familiaris; conditions: in vivo
[3] = Conformation stability assessed as rate constant for (P)-4-(1-(5,8-difluoroquinolin-4-yl)-2-methyl-4-(4H-1,2,4-triazol-3-yl)-1H-benzo[d]imidazol-6-yl)-3-fluoropyridin-2-amine formation at 10 mg at 120 degC by chiral SFC analysis; type: physicochemical
[4] = MRT in Sprague-Dawley rat at 1 mg/kg, iv by ESI-LC/MS/MS analysis; type: ADME, organism-based; conditions: in vivo
[5] = Volume of distribution at steady state in rhesus monkey at 1 mg/kg, iv by ESI-LC/MS/MS analysis; type: ADME, organism-based, Macaca mulatta; conditions: in vivo, read-out: Vdss
[6] = biological target: T1, Aldehyde oxidase (Homo sapiens, UniProt Q06278); experiment: Drug metabolism in human hepatocytes assessed as AO-mediated 4-(6-(2-amino-3-fluoropyridin-4-yl)-2-methyl-4-(4H-1,2,4-triazol-3-yl)-1H-benzo[d]imidazol-1-yl)-5,8-difluoroquinolin-2(1H)-one metabolite formation at 0.5 uM measured up to 250 mins by UHPLC-HRMS based assay; type: ADME, cell-based
T1 sequence (Q06278 whole entry): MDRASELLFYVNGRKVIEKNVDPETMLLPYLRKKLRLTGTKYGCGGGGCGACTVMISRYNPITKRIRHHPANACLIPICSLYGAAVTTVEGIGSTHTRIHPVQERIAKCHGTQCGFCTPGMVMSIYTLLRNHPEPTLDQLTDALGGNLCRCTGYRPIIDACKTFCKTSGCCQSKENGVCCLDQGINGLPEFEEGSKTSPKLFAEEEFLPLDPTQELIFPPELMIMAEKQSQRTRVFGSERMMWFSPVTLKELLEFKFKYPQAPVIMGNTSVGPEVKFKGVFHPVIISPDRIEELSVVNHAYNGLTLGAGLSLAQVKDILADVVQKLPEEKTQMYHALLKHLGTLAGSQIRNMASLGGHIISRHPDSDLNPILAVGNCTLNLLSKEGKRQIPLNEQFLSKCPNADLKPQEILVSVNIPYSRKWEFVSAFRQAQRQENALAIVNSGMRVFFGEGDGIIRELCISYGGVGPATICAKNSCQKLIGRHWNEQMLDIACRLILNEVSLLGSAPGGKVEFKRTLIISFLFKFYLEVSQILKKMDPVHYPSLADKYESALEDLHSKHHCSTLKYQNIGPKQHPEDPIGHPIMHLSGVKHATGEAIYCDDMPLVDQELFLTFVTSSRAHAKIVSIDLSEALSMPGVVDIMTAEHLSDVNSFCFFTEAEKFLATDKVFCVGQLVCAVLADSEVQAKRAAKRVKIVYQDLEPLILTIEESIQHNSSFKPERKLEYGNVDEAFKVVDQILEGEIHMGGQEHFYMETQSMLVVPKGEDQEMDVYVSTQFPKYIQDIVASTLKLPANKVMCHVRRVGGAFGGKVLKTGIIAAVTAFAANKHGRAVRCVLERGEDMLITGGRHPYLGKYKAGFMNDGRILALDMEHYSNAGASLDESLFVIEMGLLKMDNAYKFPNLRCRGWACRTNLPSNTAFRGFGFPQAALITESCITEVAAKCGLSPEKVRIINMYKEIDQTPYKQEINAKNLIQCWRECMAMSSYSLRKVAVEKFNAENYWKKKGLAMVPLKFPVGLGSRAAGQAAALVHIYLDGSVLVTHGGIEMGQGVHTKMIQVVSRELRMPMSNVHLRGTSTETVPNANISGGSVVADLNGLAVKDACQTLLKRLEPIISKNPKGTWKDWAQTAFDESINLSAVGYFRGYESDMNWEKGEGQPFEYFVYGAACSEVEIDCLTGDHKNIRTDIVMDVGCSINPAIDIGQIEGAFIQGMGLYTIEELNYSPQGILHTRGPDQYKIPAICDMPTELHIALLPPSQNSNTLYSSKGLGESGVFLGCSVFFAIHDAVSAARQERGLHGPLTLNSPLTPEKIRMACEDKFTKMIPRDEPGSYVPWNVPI

[7] = biological target: Phosphatidylinositol 4,5-bisphosphate 3-kinase catalytic subunit gamma isoform (Homo sapiens, UniProt P48736); experiment: Inhibition of full length human PI3Kgamma using PIP2 as substrate after 30 mins by TR-FRET assay
Sequence of Phosphatidylinositol 4,5-bisphosphate 3-kinase catalytic subunit gamma isoform (P48736 whole entry, canonical isoform): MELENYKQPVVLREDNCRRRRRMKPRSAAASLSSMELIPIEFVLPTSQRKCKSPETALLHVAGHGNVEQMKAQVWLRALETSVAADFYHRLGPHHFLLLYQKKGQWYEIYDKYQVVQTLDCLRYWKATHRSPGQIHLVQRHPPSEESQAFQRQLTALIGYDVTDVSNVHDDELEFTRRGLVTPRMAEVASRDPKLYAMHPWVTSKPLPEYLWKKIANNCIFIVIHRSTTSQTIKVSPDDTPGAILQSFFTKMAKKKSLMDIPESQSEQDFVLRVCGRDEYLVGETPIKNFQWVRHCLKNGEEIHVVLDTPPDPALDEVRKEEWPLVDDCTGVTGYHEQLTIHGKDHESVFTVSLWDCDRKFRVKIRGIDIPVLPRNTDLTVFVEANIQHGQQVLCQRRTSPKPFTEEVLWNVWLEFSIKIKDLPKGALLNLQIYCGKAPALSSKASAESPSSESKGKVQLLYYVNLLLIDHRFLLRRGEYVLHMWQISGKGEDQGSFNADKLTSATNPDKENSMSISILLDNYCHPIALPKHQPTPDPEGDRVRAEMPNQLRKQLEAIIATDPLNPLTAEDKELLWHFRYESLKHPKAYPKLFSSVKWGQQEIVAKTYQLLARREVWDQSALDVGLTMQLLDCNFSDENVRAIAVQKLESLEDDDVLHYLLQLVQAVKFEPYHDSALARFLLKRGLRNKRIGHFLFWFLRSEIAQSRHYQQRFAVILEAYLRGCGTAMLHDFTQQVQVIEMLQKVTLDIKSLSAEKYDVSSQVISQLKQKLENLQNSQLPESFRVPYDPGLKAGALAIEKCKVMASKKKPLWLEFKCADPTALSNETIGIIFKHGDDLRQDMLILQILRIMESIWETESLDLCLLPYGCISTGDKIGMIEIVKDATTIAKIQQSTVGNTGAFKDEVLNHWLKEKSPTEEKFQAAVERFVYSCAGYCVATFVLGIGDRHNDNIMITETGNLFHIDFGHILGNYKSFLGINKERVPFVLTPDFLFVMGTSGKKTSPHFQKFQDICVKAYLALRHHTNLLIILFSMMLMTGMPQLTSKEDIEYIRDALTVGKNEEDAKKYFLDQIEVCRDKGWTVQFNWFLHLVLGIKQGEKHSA
In short: (§1)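 In vitro kinase assay run against each Class I PI3K isoform, with ATP at 2×Km steady-state concentration; IC50 values are the average of at least 2 determinations.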

[8] = Volume of distribution at steady state in Beagle dog at 1 mg/kg, iv by ESI-LC/MS/MS analysis; type: ADME, organism-based, Canis lupus familiaris; conditions: in vivo, read-out: Vdss
[9] = Terminal half life in rhesus monkey at 1 mg/kg, iv by ESI-LC/MS/MS analysis; type: ADME, organism-based, Macaca mulatta; conditions: in vivo, read-out: beta t1/2 (converted)
[10] = biological target: Phosphatidylinositol 4,5-bisphosphate 3-kinase catalytic subunit beta isoform (Homo sapiens) (UniProt P42338); experiment: Inhibition of partial length human PI3Kbeta expressed in mammalian system at 10 uM by active site-directed competition binding based KINOMEscan assay
Sequence of Phosphatidylinositol 4,5-bisphosphate 3-kinase catalytic subunit beta isoform (Homo sapiens) (P42338 whole entry, looked up, canonical isoform): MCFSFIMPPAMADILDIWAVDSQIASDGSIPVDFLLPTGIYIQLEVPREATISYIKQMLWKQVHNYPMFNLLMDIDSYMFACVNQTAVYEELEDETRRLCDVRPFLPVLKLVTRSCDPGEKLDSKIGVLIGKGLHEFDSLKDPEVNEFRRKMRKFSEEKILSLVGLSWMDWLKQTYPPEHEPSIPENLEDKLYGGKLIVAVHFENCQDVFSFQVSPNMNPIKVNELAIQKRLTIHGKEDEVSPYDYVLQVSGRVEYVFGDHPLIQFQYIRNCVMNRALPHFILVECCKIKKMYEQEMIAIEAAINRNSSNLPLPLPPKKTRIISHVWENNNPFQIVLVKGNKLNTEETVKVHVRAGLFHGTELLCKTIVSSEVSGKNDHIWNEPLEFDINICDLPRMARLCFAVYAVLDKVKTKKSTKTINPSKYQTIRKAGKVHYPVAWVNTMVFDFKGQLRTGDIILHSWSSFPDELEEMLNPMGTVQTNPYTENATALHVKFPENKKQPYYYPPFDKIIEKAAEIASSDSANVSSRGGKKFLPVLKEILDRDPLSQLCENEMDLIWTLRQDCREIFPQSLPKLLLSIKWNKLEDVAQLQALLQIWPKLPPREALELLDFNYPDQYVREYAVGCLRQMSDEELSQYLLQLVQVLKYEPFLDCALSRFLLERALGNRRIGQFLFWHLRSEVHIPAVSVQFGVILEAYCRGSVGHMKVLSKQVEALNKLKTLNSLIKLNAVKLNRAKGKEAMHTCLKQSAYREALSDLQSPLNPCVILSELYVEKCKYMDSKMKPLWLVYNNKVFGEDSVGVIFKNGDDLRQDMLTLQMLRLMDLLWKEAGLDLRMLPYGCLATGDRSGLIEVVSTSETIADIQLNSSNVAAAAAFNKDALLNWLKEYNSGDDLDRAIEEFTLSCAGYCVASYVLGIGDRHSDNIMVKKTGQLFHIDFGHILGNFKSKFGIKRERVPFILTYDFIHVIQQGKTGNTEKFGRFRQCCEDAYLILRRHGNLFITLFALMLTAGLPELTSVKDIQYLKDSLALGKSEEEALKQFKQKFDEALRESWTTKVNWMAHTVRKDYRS
In short: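 Active-site-directed competition binding assay across more than 400 human kinases, with compound tested at 10 µM.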

[11] = Terminal half life in Sprague-Dawley rat at 1 mg/kg, iv by ESI-LC/MS/MS analysis; type: ADME, organism-based; conditions: in vivo, read-out: beta t1/2 (converted)
[12] = Oral bioavailability in cynomolgus monkey at 5 mg/kg by ESI-LC/MS/MS analysis; type: ADME, organism-based, Macaca fascicularis; conditions: in vivo
[13] = Terminal half life in Beagle dog at 1 mg/kg, iv by ESI-LC/MS/MS analysis; type: ADME, organism-based, Canis lupus familiaris; conditions: in vivo, read-out: beta t1/2 (converted)
[14] = Clearance in cynomolgus monkey at 1 mg/kg, iv by ESI-LC/MS/MS analysis; type: ADME, organism-based, Macaca fascicularis; conditions: in vivo
[15] = Permeability across apical to basolateral side in human Caco2 cells at 10 uM after 1 to 2 hrs by LC/MS/MS analysis; type: ADME, cell-based; conditions: Caco-2, read-out: permeability
[16] = Fraction unbound in rhesus monkey plasma; type: ADME, cell-free, Macaca mulatta
[17] = Fraction unbound in Beagle dog plasma; type: ADME, cell-free, Canis lupus familiaris
[18] = Oral bioavailability in Sprague-Dawley rat at 5 mg/kg by ESI-LC/MS/MS analysis; type: ADME, organism-based; conditions: in vivo
[19] = Terminal half life in cynomolgus monkey at 1 mg/kg, iv by ESI-LC/MS/MS analysis; type: ADME, organism-based, Macaca fascicularis; conditions: in vivo, read-out: beta t1/2 (converted)
[20] = Fraction unbound in cynomolgus monkey plasma; type: ADME, cell-free, Macaca fascicularis
[21] = MRT in Beagle dog at 1 mg/kg, iv by ESI-LC/MS/MS analysis; type: ADME, organism-based, Canis lupus familiaris; conditions: in vivo
[22] = biological target: Voltage-gated inwardly rectifying potassium channel KCNH2 (Homo sapiens, UniProt Q12809); experiment: Inhibition of human ERG at 25 uM
Sequence of Voltage-gated inwardly rectifying potassium channel KCNH2 (Q12809 whole entry): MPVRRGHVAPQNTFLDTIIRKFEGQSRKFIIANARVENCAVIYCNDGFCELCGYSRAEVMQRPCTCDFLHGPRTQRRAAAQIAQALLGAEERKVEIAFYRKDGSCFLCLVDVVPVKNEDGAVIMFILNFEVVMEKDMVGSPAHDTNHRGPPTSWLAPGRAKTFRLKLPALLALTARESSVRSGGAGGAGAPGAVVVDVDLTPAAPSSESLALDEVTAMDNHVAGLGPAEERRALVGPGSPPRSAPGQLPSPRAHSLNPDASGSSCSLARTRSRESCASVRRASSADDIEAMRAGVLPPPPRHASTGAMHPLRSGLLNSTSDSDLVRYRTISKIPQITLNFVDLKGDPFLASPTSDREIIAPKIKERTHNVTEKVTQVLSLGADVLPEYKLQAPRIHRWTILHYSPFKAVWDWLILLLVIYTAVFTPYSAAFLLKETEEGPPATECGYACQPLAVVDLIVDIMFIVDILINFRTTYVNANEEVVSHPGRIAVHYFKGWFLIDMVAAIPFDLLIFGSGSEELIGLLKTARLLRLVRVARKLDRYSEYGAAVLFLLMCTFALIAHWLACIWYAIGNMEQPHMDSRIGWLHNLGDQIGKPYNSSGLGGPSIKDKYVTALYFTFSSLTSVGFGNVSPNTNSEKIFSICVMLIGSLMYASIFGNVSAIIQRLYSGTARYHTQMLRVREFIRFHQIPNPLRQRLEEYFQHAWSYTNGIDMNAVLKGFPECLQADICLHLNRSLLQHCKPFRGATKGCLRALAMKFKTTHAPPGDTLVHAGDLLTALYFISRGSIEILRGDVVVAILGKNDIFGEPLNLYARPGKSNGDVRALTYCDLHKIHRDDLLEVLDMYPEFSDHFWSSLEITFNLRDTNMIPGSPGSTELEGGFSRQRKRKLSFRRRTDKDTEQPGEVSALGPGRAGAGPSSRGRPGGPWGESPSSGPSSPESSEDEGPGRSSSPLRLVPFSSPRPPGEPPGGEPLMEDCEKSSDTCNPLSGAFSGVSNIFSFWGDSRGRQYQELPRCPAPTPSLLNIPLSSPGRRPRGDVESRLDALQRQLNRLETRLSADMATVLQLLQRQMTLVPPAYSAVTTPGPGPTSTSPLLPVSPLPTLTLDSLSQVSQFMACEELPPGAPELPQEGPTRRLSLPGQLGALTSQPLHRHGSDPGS

[23] = biological target: T1, Aldehyde oxidase; experiment: Drug metabolism in human hepatocytes assessed as AO-mediated triazole oxidation at 0.5 uM measured up to 250 mins by UHPLC-HRMS based assay; type: ADME, cell-based
[24] = MRT in rhesus monkey at 1 mg/kg, iv by ESI-LC/MS/MS analysis; type: ADME, organism-based, Macaca mulatta; conditions: in vivo
[25] = Efflux ratio of apparent permeability in human Caco2 cells at 10 uM after 1 to 2 hrs by LC/MS/MS analysis; type: ADME, cell-based; conditions: Caco-2
[26] = biological target: T1, Aldehyde oxidase; experiment: Drug metabolism in human liver cytosol assessed as AO-mediated 4-(6-(2-amino-3-fluoropyridin-4-yl)-2-methyl-4-(4H-1,2,4-triazol-3-yl)-1H-benzo[d]imidazol-1-yl)-5,8-difluoroquinolin-2(1H)-one metabolite formation at 0.5 uM measured after 2 hrs by UHPLC-HRMS based assay; type: ADME, subcellular
[27] = Clearance in Sprague-Dawley rat at 1 mg/kg, iv by ESI-LC/MS/MS analysis; type: ADME, organism-based; conditions: in vivo
[28] = Clearance in rhesus monkey at 1 mg/kg, iv by ESI-LC/MS/MS analysis; type: ADME, organism-based, Macaca mulatta; conditions: in vivo
[29] = Volume of distribution at steady state in Sprague-Dawley rat at 1 mg/kg, iv by ESI-LC/MS/MS analysis; type: ADME, organism-based; conditions: in vivo, read-out: Vdss
[30] = tested on: Cytochrome P450; experiment: Inhibition of human CYP450 at 25 uM; type: ADME, protein assay
[31] = Fraction unbound in Sprague-Dawley rat plasma; type: ADME, cell-free
[32] = Intrinsic clearance in human liver microsomes at 1 uM measured in presence of NADPH/UDPGA by UHPLC-HRMS based assay; type: ADME, Microsome
[33] = MRT in cynomolgus monkey at 1 mg/kg, iv by ESI-LC/MS/MS analysis; type: ADME, organism-based, Macaca fascicularis; conditions: in vivo
[34] = biological target: PI3-kinase p110-alpha/p85-alpha (Homo sapiens, UniProt P42336); experiment: Inhibition of full length human p110alpha/p85alpha using PIP2 as substrate after 30 mins by TR-FRET assay; type: protein-complex assay; in short: as §1
[35] = biological target: PI3-kinase p110-delta/p85-alpha (Homo sapiens, UniProt O00329); experiment: Inhibition of full length human p110delta/p85alpha using PIP2 as substrate after 30 mins by TR-FRET assay; type: protein-complex assay; in short: as §1
[36] = biological target: PI3K p110 beta/p85 alpha (Homo sapiens, UniProt P42338); experiment: Inhibition of full length human His-tagged p110beta/p85alpha using PIP2 as substrate after 30 mins by TR-FRET assay; type: protein-complex assay; in short: as §1
Sequence of PI3K p110 beta/p85 alpha (P27986 whole entry): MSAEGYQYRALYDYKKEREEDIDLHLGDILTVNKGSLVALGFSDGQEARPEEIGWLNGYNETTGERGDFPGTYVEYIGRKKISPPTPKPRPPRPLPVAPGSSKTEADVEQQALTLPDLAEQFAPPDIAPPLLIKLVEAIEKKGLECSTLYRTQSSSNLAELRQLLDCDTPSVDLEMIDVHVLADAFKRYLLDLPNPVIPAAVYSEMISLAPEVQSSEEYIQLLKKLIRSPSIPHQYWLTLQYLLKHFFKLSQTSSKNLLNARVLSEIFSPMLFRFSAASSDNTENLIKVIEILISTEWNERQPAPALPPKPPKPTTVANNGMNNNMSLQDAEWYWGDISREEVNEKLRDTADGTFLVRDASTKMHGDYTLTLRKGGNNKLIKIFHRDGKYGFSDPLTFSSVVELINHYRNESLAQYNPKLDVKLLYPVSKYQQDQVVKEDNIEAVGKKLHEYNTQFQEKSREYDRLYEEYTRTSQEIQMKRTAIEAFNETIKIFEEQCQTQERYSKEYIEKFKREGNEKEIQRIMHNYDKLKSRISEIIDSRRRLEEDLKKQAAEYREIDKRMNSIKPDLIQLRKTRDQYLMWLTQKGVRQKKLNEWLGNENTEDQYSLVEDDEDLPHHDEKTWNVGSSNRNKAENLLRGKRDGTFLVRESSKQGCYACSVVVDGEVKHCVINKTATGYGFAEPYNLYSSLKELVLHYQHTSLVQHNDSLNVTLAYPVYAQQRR
Sequence of PI3K p110 beta/p85 alpha (P42338 whole entry): as the sequence (P42338 whole entry, looked up, canonical isoform) above

Vd [1]: 0.45 L/kg | clearance [2]: 3.67 mL/min/kg | K [3]: 2.64 ×10⁻⁷ /s | MRT [4]: 3.87 h | Vd [5]: 0.63 L/kg | Drug metabolism [6]: Metabolite_Detected | IC50 [7]: > 10000 nM and 4270 nM and 4160 nM | Vd [8]: 0.89 L/kg | half-life [9]: 6.04 h | inhibition [10]: Active | half-life [11]: 9.55 h | bioavailability [12]: 64.2% | half-life [13]: 3.61 h | clearance [14]: 1.83 mL/min/kg | Papp A→B at 10 µM [15]: 17 ×10⁻⁶ cm/s | fraction unbound [16]: 0.072 | fraction unbound [17]: 0.078 | bioavailability [18]: 60.4% | half-life [19]: 5.17 h | fraction unbound [20]: 0.062 | MRT [21]: 4.04 h | Drug metabolism [23]: Metabolite_Detected | Stability [23]: Stable | MRT [24]: 6.2 h | efflux ratio at 10 µM [25]: < 1.5 | clearance [27]: 11.3 mL/min/kg | clearance [28]: 1.67 mL/min/kg | Vd [29]: 2.68 L/kg | inhibition (INH) [30]: Not Active | fraction unbound [31]: 0.19 | CLint scaled at 1 µM ([32]; liver microsomes, read-out: CLH (converted)): 2.5 mL/min/kg | CLH ([32]; microsomes, 1 µM): < 2 mL/min/kg | MRT [33]: 4.3 h
Structure (SMILES): Cc1nc2c(-c3nnc[nH]3)cc(-c3ccnc(N)c3F)cc2n1-c1ccnc2c(F)ccc(F)c12
inhibition (INH) [22]: Not Active | Drug metabolism [26]: Metabolite_Notdetected; also recorded: Metabolite_Detected

IC50 [34]: 233 nM | IC50 [35]: 67 nM | IC50 [7]: 440 nM | IC50 [36]: 11 nM
Structure (SMILES): Nc1nccc(-c2cc(-c3nnc[nH]3)c3ncn(-c4ccnc5c(F)ccc(F)c45)c3c2)c1F
